Data set [1] concerns Human immunodeficiency virus 1. Briefly: Antiviral activity against HIV1 isolate 94UG103 replication in human PBMC assessed as inhibition of p24 production after 7 days by ELISA. The note with it: Human immunodeficiency virus 1, isolate 94UG103, 168 h.
Data set [2] relates to Human immunodeficiency virus 1. In words: Antiviral activity against HIV1 3B replication in human MT2 cells under dark condition assessed as inhibition of p24 production after 4 days by ELISA. The conditions noted are these: Human immunodeficiency virus 1, 3B, MT2, 96 h.
The next data set concerns MT2. Briefly: Cytotoxicity against human MT2 cells after 4 days by XTT assay. The format is cell-based. The conditions noted are these: mt2, 96 h. An outline of the steps: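 Graded compound concentrations mixed with equal volume of MT-2 cells (5×10^5/mL), 37 °C for 4 days. XTT (1 mg/mL) with 0.02 μM phenazine methosulphate added, absorbance at 450 nm read after 4 h; CC50 calculated with CalcuSyn.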

A short description of data set [3]: Selectivity index, ratio of CC50 for human MT2 cells to EC50 for HIV1 3B replication in human MT2 cells exposed to light. It is filed as toxicity, cell-based. The conditions noted are these: read-out: Ratio CC50/EC50.
The subject of data set [4] is Human immunodeficiency virus 1. Briefly: Antiviral activity against HIV1 3B replication in human MT2 cells exposed to light assessed as inhibition of p24 production after 4 days by ELISA. The note with it: Human immunodeficiency virus 1, 3B, MT2, 96 h.

Turning to `CCc1ccc(-c2ccc(/C=C3\SC(=S)N(CCc4ccccc4)C3=O)o2)cc1C(=O)O`, the EC50 (usually the concentration that produces a half-maximal response) came out at 0.177 µM in data set [1], 0.03 µM in data set [2] and 0.081 µM in data set [4]. The CC50 (as a rule, the concentration that lowers cell viability or growth by half) in the data set with MT2 was determined as 17.4 µM. For the same compound, the selectivity ratio in data set [3] was 215.
As to `COc1ccc(-c2ccc(/C=C3\SC(=S)N(CCc4ccccc4)C3=O)o2)cc1C(=O)O`, the concentration giving a half-maximal response (EC50) in data set [1] stood at 2.23 µM; in data set [2], 0.266 µM; in data set [4] it was 1.3 µM. The compound also yielded a CC50 in the data set on MT2 of 28.7 µM. For the same compound, in data set [3], the selectivity ratio amounted to 22.
For `O=C(O)c1cc(-c2ccc(/C=C3\SC(=S)N(CCc4ccccc4)C3=O)o2)ccc1O` the same measures were 2.66 µM, 0.261 µM, 1.28 µM, 14.8 µM and 12.
`O=C(O)c1cccc(-c2ccc(/C=C3\SC(=S)N(CCc4ccccc4)C3=O)o2)c1`: the EC50 in data set [1] stood at 0.074 µM; in data set [2] it was 0.098 µM; in data set [4] it was 0.044 µM. In the data set on MT2, this compound gave a CC50 of 19.4 µM. Besides, the selectivity ratio in data set [3] was 440.
For `O=C(O)c1cc(-c2ccc(/C=C3\SC(=S)N(CCc4ccccc4)C3=O)o2)cnc1Br` the same measures were 0.353 µM, 0.227 µM, 0.268 µM, 5.53 µM and 40.
On to `O=C(O)c1cc(-c2ccc(/C=C3\SC(=S)N(CCc4ccccc4)C3=O)o2)ccc1Cl`, for which the EC50 in data set [1] came to 0.073 µM; in data set [2] it was 0.017 µM; in data set [4], 0.051 µM. Also, in the data set with MT2, it took 16.8 µM to reach half-maximal cytotoxicity (CC50). In data set [3], the selectivity ratio is 330.
For `Cc1c(C(=O)O)cncc1-c1ccc(/C=C2\SC(=S)N(CCc3ccccc3)C2=O)o1` the same measures were 4.04 µM, 0.538 µM, 0.39 µM, 78.9 µM and 202.
`O=C(O)c1cc(-c2ccc(/C=C3\SC(=S)N(CCc4ccccc4)C3=O)o2)ccc1Br`: the values for the EC50 in data set [1], in data set [2] and in data set [4] were 0.165 µM, 0.158 µM and 0.317 µM, respectively. The same compound gave a CC50 in the data set with MT2 of 3.29 µM. The selectivity ratio in data set [3] came to 10.
With `Cc1ccc(-c2ccc(/C=C3\SC(=S)N(CCc4ccccc4)C3=O)o2)cc1C(=O)O`, the EC50 in data set [1] came to 0.07 µM; in data set [2], 0.031 µM; in data set [4] it was 0.099 µM. In the data set with MT2, this compound registered a CC50 of 42.1 µM. Also, the selectivity ratio in data set [3] came out at 426.
For the compound `O=C(O)c1cc(-c2ccc(/C=C3\SC(=S)N(CCc4ccccc4)C3=O)o2)ccc1F`, the results for the EC50 in data set [1], in data set [2] and in data set [4] were 0.246 µM, 0.291 µM and 0.071 µM, respectively. In the data set with MT2, the midpoint of cytotoxicity, the CC50, lay at 27 µM. Further, the selectivity ratio in data set [3] came out at 380.
For `Cc1c(C(=O)O)cccc1-c1ccc(/C=C2\SC(=S)N(CCc3ccccc3)C2=O)o1` the same measures were 0.648 µM, 0.092 µM, 0.043 µM, 26.8 µM and 624.
Regarding `O=C(O)c1cccc(-c2ccc(/C=C3\SC(=S)N(CCc4ccccc4)C3=O)o2)c1Cl`, the results for the EC50 in data set [1], in data set [2] and in data set [4] were 0.033 µM, 0.078 µM and 0.064 µM, respectively. The same compound yielded a CC50 in the data set with MT2 of 6.73 µM. For the same compound, in data set [3], the selectivity ratio stood at 105.
Take `O=C(O)c1cc(-c2ccc(/C=C3\SC(=S)N(CCc4ccccc4)C3=O)o2)cnc1Cl`: the EC50 was found to be 0.598 µM in data set [1], 1.01 µM in data set [2] and 0.232 µM in data set [4]. For the same compound, the CC50 with MT2 was 38.4 µM. For the same compound, the selectivity ratio in data set [3] stood at 165.
Consider `O=C(O)c1cncc(-c2ccc(/C=C3\SC(=S)N(CCc4ccccc4)C3=O)o2)c1`, for which the EC50 in data set [1] was found to be 0.442 µM; in data set [2] it was 0.071 µM; in data set [4], 0.042 µM. For the same compound, in the data set with MT2, the CC50 was 38.4 µM. Besides, the selectivity ratio in data set [3] is 915.
For `O=C(O)c1cccc(-c2ccc(/C=C3\SC(=S)N(CCc4ccccc4)C3=O)o2)c1F` the same measures were 0.801 µM, 0.059 µM, 0.094 µM, 78.3 µM and 835.

Source of the values: ChEMBL document CHEMBL1155226, “Design, synthesis, and structure-activity relationship of a novel series of 2-aryl 5-(4-oxo-3-phenethyl-2-thioxothiazolidinylidenemethyl)furans as HIV-1 entry inhibitors” (J Med Chem, 2009).
